Consider 7 compounds from ChEMBL document CHEMBL3232837, “Synthesis and evaluation of new Hsp90 inhibitors based on a 1,4,5-trisubstituted 1,2,3-triazole scaffold” (J Med Chem, 2014).

Assay [1] addresses Heat shock protein HSP 90-beta (Homo sapiens) (UniProt P08238). The assay is described as follows: Inhibition of HSP90 in human A431 cells overexpressing EGFR assessed as downregulation of AKT protein expression after 24 hrs by Western blot analysis. In kind it is cell-based. The following applies: A-431. In short, it runs like this:
(§1)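 A431 cells treated 24 h after seeding for 24 h over a concentration range; 17-DMAG 0.2 µM as reference. Cells lysed in RIPA buffer with protease and phosphatase inhibitors, protein measured by Bradford. Equal protein run on SDS-PAGE and blotted to nitrocellulose, then probed for EGFR, Cdk4, Akt, Hsp70 and actin. ECL detection; densitometry normalized to β-actin. Run at least twice.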

The target is the same in assay [2]. The assay is described as follows: Inhibition of HSP90 in human A431 cells overexpressing EGFR assessed as downregulation of EGFR protein expression after 24 hrs by Western blot analysis. It is filed as cell-based. The following applies: A-431. In short, it runs like this:
as §1

Assay [3] concerns the target Heat shock protein HSP 90-alpha (Homo sapiens, UniProt P07900). The assay is described as follows: Displacement of GM-FITC from full-length recombinant human Hsp90-alpha after 4 hrs by fluorescence polarization assay. On the technique in general: Polarisation of emitted light reports the rotation of a fluorescent probe.
Assay [4] relates to NCI-H460. The assay is described as follows: Cytotoxicity against human NCI-H460 cells assessed as growth inhibition after 72 hrs by SRB assay. In kind it is functional, cell-based. The settings on record: NCI-H460, 72 h. In short, it runs like this: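 NCI-H460 cells grown in RPMI-1640 with 10% heat-inactivated FBS, seeded at about 10% confluence and allowed 24 h recovery. Exposed to graded drug concentrations or solvent for 72 h. Surviving fraction measured by sulforhodamine B. IC50 is the concentration giving a 50% drop in cell number vs vehicle, from dose-response curve fitting; mean of n=4 with SD.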
(In general: Sulforhodamine B stains cellular protein and so reports cell mass.)

Assay [5] addresses Heat shock protein HSP 90-beta (Homo sapiens) (UniProt P08238). The assay is described as follows: Inhibition of HSP90 in human A431 cells overexpressing EGFR assessed as induction of HSP70 protein expression after 24 hrs by Western blot analysis. In kind it is cell-based. The settings on record: A-431. In short, it runs like this: as §1
(In general: A western blot detects proteins with antibodies after separation by electrophoresis.)

Assay [6] has the same target. Put plainly: Inhibition of HSP90 in human A431 cells overexpressing EGFR assessed as downregulation of CDK4 protein expression after 24 hrs by Western blot analysis. The settings on record: A-431. In kind it is cell-based. In short, it runs like this: as §1

Sequence of Heat shock protein HSP 90-beta (Homo sapiens) (P08238 whole entry): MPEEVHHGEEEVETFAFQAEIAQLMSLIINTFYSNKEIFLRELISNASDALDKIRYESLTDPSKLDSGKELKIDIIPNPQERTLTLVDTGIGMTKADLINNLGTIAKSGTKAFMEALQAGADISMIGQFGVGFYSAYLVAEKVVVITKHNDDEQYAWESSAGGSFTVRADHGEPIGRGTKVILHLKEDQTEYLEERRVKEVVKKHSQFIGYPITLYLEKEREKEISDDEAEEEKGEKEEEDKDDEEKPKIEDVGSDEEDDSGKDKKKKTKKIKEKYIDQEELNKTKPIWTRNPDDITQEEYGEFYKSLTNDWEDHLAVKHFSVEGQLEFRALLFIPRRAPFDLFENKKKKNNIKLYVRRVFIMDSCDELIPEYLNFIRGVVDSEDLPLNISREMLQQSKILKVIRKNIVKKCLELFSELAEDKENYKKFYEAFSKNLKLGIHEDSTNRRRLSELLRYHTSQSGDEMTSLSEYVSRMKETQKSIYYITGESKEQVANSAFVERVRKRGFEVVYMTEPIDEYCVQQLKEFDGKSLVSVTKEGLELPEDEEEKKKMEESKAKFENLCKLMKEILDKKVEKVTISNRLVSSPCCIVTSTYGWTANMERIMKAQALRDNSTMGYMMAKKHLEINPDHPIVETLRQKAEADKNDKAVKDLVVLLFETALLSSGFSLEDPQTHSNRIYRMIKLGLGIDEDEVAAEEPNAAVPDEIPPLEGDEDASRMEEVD

On to `CC(C)c1cc(-n2nnc(C(=O)NC3CCCC3)c2-c2ccc(CN3CCOCC3)cc2)c(O)cc1O`, for which the inhibition result in assay [1], in assay [2], in assay [5] and in assay [6] was “Dose-dependent effect” each time. The IC50 in assay [3] came to 27 nM; in assay [4], 14 nM.
For `CCNC(=O)c1nnn(-c2cc(C(C)C)c(O)cc2O)c1-c1ccc(CNCC2CCCCC2)cc1`, the inhibition entry in assay [1], in assay [2], in assay [5] and in assay [6] was “Dose-dependent effect” throughout. Further, the IC50 was under 5 nM in assay [3] and 2.1 nM in assay [4].
In the case of `CCNC(=O)c1nnn(-c2cc(C(C)C)c(OC(C)=O)cc2OC(C)=O)c1-c1ccc(CN2CCOCC2)cc1`, the inhibition entry in assay [1], in assay [2], in assay [5] and in assay [6] was “Dose-dependent effect” each time. The results for the IC50 in assay [3] and in assay [4] were over 1000 nM and 6.5 nM, respectively.
For the compound `CCNC(=O)c1nnn(-c2cc(C(C)C)c(O)cc2O)c1-c1ccc(CN(CC)CC)cc1`, the inhibition result in assay [1], in assay [2], in assay [5] and in assay [6] was “Dose-dependent effect” in each case. In addition, the IC50 worked out at 25 nM in assay [3] and 11 nM in assay [4].
Turning to `CCNC(=O)c1nnn(-c2cc(C(C)C)c(O)cc2O)c1-c1ccc(CNCCN2CCOCC2)cc1`, the inhibition result in assay [1], in assay [2], in assay [5] and in assay [6] was “Dose-dependent effect” each time. Also, the IC50 in assay [3] was 14.8 nM; in assay [4] it was 140 nM.
For the compound `CCNC(=O)c1nnn(-c2cc(C(C)C)c(O)cc2O)c1-c1ccc(CNCCN(CC)CC)cc1`, the IC50 in assay [3] was 15 nM; in assay [4] it was 200 nM.
Regarding `CCNC(=O)c1nnn(-c2cc(C(C)C)c(O)cc2O)c1-c1ccc(CN2CCCCC2)cc1`, the inhibition entry in assay [1], in assay [2], in assay [5] and in assay [6] was “Dose-dependent effect” in each case. Moreover, the IC50 in assay [3] was determined as 21 nM; in assay [4] it was 6 nM.

A word on the IC50: it is the point on the concentration scale where inhibition reaches its midpoint.
